# Assay outcomes: PubChem, several laboratories
# CHOP inhibitor = inhibitors of CHOP induction in ER stress response; inhibition, % at 10 µM; 220,000 compounds, 3.8% hits; CHO-K1 CHOP-promoter luciferase, tunicamycin-induced, 15-18 h;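 active = compounds that reduced the stress-induced luciferase reporter signal by more than about 70% of percent inhibition, limit read from the data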;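 note: 0% = tunicamycin plus vehicle and 100% = wells without tunicamycin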
# CHOP UPR activ = activators of apoptotic arm of unfolded protein response (CHOP); 330,000 compounds, 0.34% hits; CHO-CHOP luciferase reporter, UPR activation, luminescence; percent of tunicamycin response over DMSO baseline; activation, % at 10 µM;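 active = at 10 µM dose, activation of 40% or more, normalized to positive control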;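 note: 100% = tunicamycin at 10 µg/mL and 0% = DMSO alone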
#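 Test system: CHO CHOP reporter cells. Input: 500 CHO-CHOP cells per well. Medium: F12 with 10% FBS. Technique: luciferase luminescence. Measure: percent activation relative to tunicamycin control. Dosing: 10 µM compound, 0.5% DMSO. Timing: 16-18 h cell attachment, then 6 h compound exposure, 37 °C.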
# 697 NFkB inh = inhibitors of the PMA/ionomycin-induced NF-kB reporter in 697 B cells; 697 B-cell NF-kB luciferase reporter, 16 h; inhibition, % at 4 µM; 330,000 compounds, 0.33% hits; AID 435022; in the data active = inhibition above about 35%
# Jurkat NFkB inh = inhibitors of the PMA/ionomycin-induced NF-kB reporter in Jurkat cells | AID 435003 | PMA/ionomycin-induced NF-kB luciferase reporter, luminescence | 330,000 compounds, 0.53% hits | inhibition, % at 4 µM; in the data active = inhibition above about 50%
# XBP1 UPR activ = adaptive UPR (XBP1) activation. 330,000 compounds, 0.33% hits. AID 463104. CHO-XBP1 luciferase reporter, IRE1-XBP1 UPR activation, luminescence; percent of tunicamycin response, DMSO as zero. activation, % at 20 µM;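 active = versus positive control, 20 µM dose yields 30% or more activation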;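 note: 100% = tunicamycin at 10 µg/mL and 0% = DMSO only wells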
#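 Material: IRE1-XBP1 luciferase reporter CHO line / Quantity: one thousand reporter cells per well / Buffer or medium: F12 with 10% serum / Compound: 20 µM single concentration, DMSO 1% / Times: 6 h treatment, 37 °C / Detection: Steady-Glo luciferase glow luminescence, 10 min after reagent addition / Benchmarks: tunicamycin high, DMSO low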
# Numbers without * were called inactive; / = not tested or not shown; ! = repeats disagree. The sample as a whole holds a higher share of hits than the screen did.
SMILES,CHOP inhibitor,CHOP UPR activ,697 NFkB inh,Jurkat NFkB inh,XBP1 UPR activ
Oc1cc(-c2ccccc2)c2ccccc2c1,101*,-1,-3,11,-1
Cc1ccc(C(=O)Nc2ccnc(-c3cccnc3)n2)cc1,3,4,8,-15,4
COc1cc2c(cc1NC(=O)CN1C(=O)NC3(CCc4ccccc43)C1=O)oc1ccccc12 (stereo not given),79*,13,10,6,10
O=C(Nc1cccnc1)c1cccc(-c2cc3ccccc3oc2=O)c1,58,2,-71,3,0
COc1ccc(/C=C/c2nc(-c3ccccc3O)n[nH]2)cc1,79*,6,-119,-129,3
CC(C)(C)C(=O)N(CCN(C(=O)C(C)(C)C)c1ccccc1)c1ccccc1,78*,2,28,5,0
Cc1cccc(C)c1OCCCCc1c(C)n[nH]c1C,86*,1,-4,2,-1
Cc1cc(C(=O)N/N=C/c2cccc([N+](=O)[O-])c2)c(C)n1-c1ccccc1,-23,5,-73,-51,1
CCOC(=O)N1CCN(C(=O)c2cc(OC)c(OC)c(OC)c2)CC1,/,-2,-2,12,-2
COc1ccc(CCn2c(S)nc3ccccc3c2=O)cc1,/,-1,-8,-4,-4
Cc1ccc(S(=O)(=O)N(C)CC(=O)NNC(=O)CCC(=O)c2ccc(F)cc2)cc1,/,1,-10,1,-4
CCOC(=O)/C=c1\s/c(=C\c2c(OCC)ccc3ccccc23)c(=O)n1CC(=O)NCC1CCCO1 (stereo not given),37,-3,-25,-13,-1
CC(C)C(=O)N[C@H]1CCC2C3CC=C4C[C@@H](O)CC[C@]4(C)C3CC[C@@]21C (stereo not given in full),/,0,-5,4,-1
O=C(COC(=O)C12CC3CC(CC(C3)C1)C2)Nc1ccc(OC(F)F)cc1,94*,-2,18,-1,4
COC(=O)c1ccc(N2CCC(c3cc(-c4ccc(OC)cc4)n[nH]3)CC2)c([N+](=O)[O-])c1,79*,5,-67,-7,8
c1ccc(-c2nnc(-c3ccccc3)c(-c3c[nH]c4ccccc34)n2)cc1,58,2,-128,-31,11
Clc1nnc(N/N=C/c2ccccc2)c2ccccc12,75*,1,-83,-109,2
CCOc1ccc(S(=O)(=O)NCCC(=O)OCC(=O)Nc2cc(C)on2)cc1,-28,-1,11,2,-1
Cc1ccccc1OCCCCc1c(C)n[nH]c1C,85*,2,-27,-2,0
COC(=O)c1ccccc1NC(=O)CSc1nc(C)cc(C)n1,-2,1,-3,13,0
COc1ccccc1CCNC(=O)c1cc(-c2ccccn2)nc2ccc(Br)cc12,-3,1,3,6,-1
Cc1ccc(S(=O)(=O)Oc2ccc3c(c2)O/C(=C\c2cccnc2)C3=O)cc1,78*,0,10,3,-2
CCSc1nnc(NC(=O)C2CCN(S(=O)(=O)c3c(C)c(C)cc(C)c3C)CC2)s1,78*,3,4,2,-1
CC(=O)Oc1c(Sc2ccccc2[N+](=O)[O-])c(C)nn1C(C)(C)C,75*,-1,18,-13,-2
COc1cccc(-c2csc(N3CCN(C(=S)Nc4ccc(Cl)cc4)CC3)n2)c1,71*,1,-2,0,-1
SMILES,CHOP inhibitor,CHOP UPR activ,697 NFkB inh,Jurkat NFkB inh,XBP1 UPR activ
Cc1ccc(N2CCN(S(=O)(=O)c3ccc(F)c(C)c3)CC2)c(C)c1,61,2,-2,-7,-3
CC(NC(=O)C(=O)N1CCCCC1)C(c1cccs1)N1CCN(C)CC1 (stereo not given),/,2,1,3,1
Cc1cc(C)nc(NC(=O)c2cc3ccccc3o2)n1,26,-1,17,-1,-3
Cc1nn(CCC(=O)NNC(=S)NCC(C)C)c(C)c1Br,-20,1,-2,-13,1
Cc1ccc(S(=O)(=O)NC(c2ccccc2)C(C)C(=O)n2nc(C)cc2C)cc1 (stereo not given),73*,-1,4,9,-6
O=C(O)c1ccc(/C=N/NC(=O)c2cc3c(ccc4ccccc43)o2)cc1,/,1,-6,7,-1
Clc1ccc(-c2nnc(-c3ccccc3)nc2-c2c[nH]c3ccccc23)cc1,85*,0,-23,14,-1
Cc1cccc(N=Cc2[nH]c3ccc(Br)c(Cl)c3c2O)c1,90*,/,/,/,/
